Measured values: ChEMBL document CHEMBL1153410, “Phenolic compounds with radical scavenging and cyclooxygenase-2 (COX-2) inhibitory activities from Dioscorea opposita” (Bioorg Med Chem, 2009)
Converted amounts (≈) assume the structure as drawn.

What was measured:
[1] = tested on: Radical scavenging activity; assay: Antioxidant activity assessed as DPPH radical scavenging activity after 30 mins by microplate reader assay; assay type: functional
Summary of the method: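 Mixed 1 min, then kept at room temperature ([…]) for 30 min. Absorbance read at 515 nm. Scavenging % corrected for a no-DPPH blank. IC50 taken from a calibration curve. Triplicate experiments, mean reported.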

[2] = Antioxidant activity assessed as superoxide radical scavenging activity after 20 mins by NBT reduction assay; assay type: functional
Summary of the method: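 Superoxide made by xanthine/xanthine oxidase and detected by NBT reduction. Xanthine oxidase (0.8 U/ml stock) added, then 37 °C for 20 min. Stopped with 1 M HCl and read at 560 nm. Blank lacks enzyme. IC50 from a calibration curve. Triplicate experiments, mean.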

[3] = biological target: T1, Prostaglandin G/H synthase 1 (Ovis aries, UniProt P05979); assay: Inhibition of ovine COX1 by colorimetric assay
T1 sequence (P05979 whole entry): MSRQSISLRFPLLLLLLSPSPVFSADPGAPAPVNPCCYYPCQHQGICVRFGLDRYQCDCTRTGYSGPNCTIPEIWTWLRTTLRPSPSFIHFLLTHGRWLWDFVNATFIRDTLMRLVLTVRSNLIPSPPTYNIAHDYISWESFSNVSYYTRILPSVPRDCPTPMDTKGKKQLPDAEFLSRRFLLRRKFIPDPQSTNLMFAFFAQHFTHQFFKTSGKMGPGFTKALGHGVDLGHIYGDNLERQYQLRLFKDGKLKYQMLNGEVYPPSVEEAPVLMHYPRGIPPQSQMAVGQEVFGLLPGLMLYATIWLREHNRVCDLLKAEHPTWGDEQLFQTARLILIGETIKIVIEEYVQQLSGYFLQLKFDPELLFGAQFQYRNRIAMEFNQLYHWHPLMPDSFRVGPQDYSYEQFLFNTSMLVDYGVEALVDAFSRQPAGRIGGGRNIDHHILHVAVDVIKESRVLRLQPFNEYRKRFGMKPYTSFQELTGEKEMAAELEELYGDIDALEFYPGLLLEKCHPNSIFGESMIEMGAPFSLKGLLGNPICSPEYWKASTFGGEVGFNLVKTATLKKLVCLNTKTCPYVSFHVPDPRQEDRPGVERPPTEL
Summary of the method: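 Ovine COX-1, colorimetric inhibitor screening kit. Enzyme preincubated 5 min at 25 °C with compound. Arachidonic acid (final 1.1 mM) and TMPD then added, 5 min at 25 °C. Inhibition % = [1−(A1−A2)/A0]×100, blank without TMPD. IC50 from calibration curve over several concentrations. Triplicate experiments, mean reported.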

| SMILES | IC50 [1] | IC50 [2] | IC50 [3] |
| --- | --- | --- | --- |
| O=c1cc(-c2ccc(O)cc2)oc2cc(O)cc(O)c12 [APIGENIN] | > 100 µg/mL | > 100 µg/mL | > 370 µM |
| O=C1O[C@H]([C@@H](O)CO)C(O)=C1O [ASCORBIC ACID] | 19.2 µg/mL (≈ 109 µM) | 16.7 µg/mL (≈ 94.8 µM) | – |
| Oc1cc(O)c2c(c1)OC(c1ccc(O)c(O)c1)C(O)C2 (stereo not given) [CATECHIN] | 13.5 µg/mL (≈ 46.5 µM) | 13.7 µg/mL (≈ 47.2 µM) | – |
| Oc1cc(O)c2c(c1)CCc1ccccc1O2 | > 100 µg/mL | > 100 µg/mL | > 438 µM |
| COc1cc(CCc2cc(O)cc(O)c2)ccc1O [TRISTIN] | 35.2 µg/mL (≈ 135 µM) | 51.6 µg/mL (≈ 198 µM) | – |
| COc1cc(O)cc(CCc2cccc(O)c2)c1 [BATATASIN III] | > 100 µg/mL | > 100 µg/mL | > 409 µM |
| O=C(/C=C/C=C/c1ccc(O)cc1)CCc1ccc(O)cc1 | > 100 µg/mL | 44.1 µg/mL (≈ 150 µM) | > 340 µM |
| COc1cc(CCc2ccccc2O)cc(OC)c1O | 28.8 µg/mL (≈ 105 µM) | 56.3 µg/mL (≈ 205 µM) | > 365 µM |
| Oc1ccc(CC[C@@H](O)C[C@H](O)CCc2ccc(O)cc2)cc1 [(+)-HANNOKINOL] | > 100 µg/mL | > 100 µg/mL | > 316 µM |
| COc1cc(O)c2c(c1)CCc1cc(O)ccc1-2 [LUSIANTHRIDIN] | 43 µg/mL (≈ 177 µM) | 51.5 µg/mL (≈ 213 µM) | > 413 µM |
| COc1cc(O)cc2c1Oc1ccccc1CC2 | 40.6 µg/mL (≈ 168 µM) | > 100 µg/mL | > 413 µM |
| COc1c(O)cc(CCc2ccccc2)cc1O | 37.5 µg/mL (≈ 154 µM) | > 100 µg/mL | > 409 µM |
| COc1c(O)cccc1CCc1cc(O)cc(O)c1 | 46.7 µg/mL (≈ 179 µM) | > 100 µg/mL | > 384 µM |
| COc1cc(/C=C/C=C/C(=O)CCc2ccc(O)cc2)ccc1O | 40 µg/mL (≈ 123 µM) | 38.8 µg/mL (≈ 120 µM) | > 308 µM |
| Oc1cc(O)cc(CCc2ccccc2O)c1 | > 100 µg/mL | > 100 µg/mL | > 434 µM |
| COc1cc(CC[C@@H](O)C[C@H](O)CCc2ccc(O)c(OC)c2)ccc1O | 12.3 µg/mL (≈ 32.7 µM) | 48.7 µg/mL (≈ 129 µM) | > 266 µM |
| COc1cc2c(ccc3cc(O)cc(OC)c32)cc1O | 31.4 µg/mL (≈ 116 µM) | 39.6 µg/mL (≈ 147 µM) | 11.1 µM |
| COc1cc(O)cc2c1-c1c(O)cccc1CC2 [HIRCINOL] | 63.8 µg/mL (≈ 263 µM) | 62.4 µg/mL (≈ 258 µM) | > 413 µM |
| O=C(/C=C/C=C/c1ccc(O)cc1)/C=C/c1ccc(O)cc1 | > 100 µg/mL | > 100 µg/mL | 19.8 µM |
| COc1ccc(CCc2ccccc2O)cc1OC | > 100 µg/mL | > 100 µg/mL | > 387 µM |
| COc1cc(O)cc(CCc2ccccc2O)c1 [BATATASIN IV] | > 100 µg/mL | > 100 µg/mL | > 409 µM |
